Fam108B counter = blocks mouse Fam108B hydrolase in RBBP9 counter-screen. hit rate 0.33% among 300,000. AID 1947. inhibition, % at 9.51 µM. recombinant Fam108B, FP-Rh probe fluorescence polarization;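 active = inhibition above the screen mean inhibition plus 3 SD, computed separately per campaign, cut at about 18% in these data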;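 note: inhibitors lower polarization as less probe binds the enzyme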
LYPLA2 inh = counter-screen for PME1 inhibitors: inhibitors of human LYPLA2 | recombinant LYPLA2, FP-Rh probe fluorescence polarization | inhibition, % at 5.9 µM | hit rate 0.38% among 320,000;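 active = inhibition above the screen-wide mean plus 3 SD, limit set per campaign, cut at about 26% in these data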
Target sequence (O95372 whole entry, looked up): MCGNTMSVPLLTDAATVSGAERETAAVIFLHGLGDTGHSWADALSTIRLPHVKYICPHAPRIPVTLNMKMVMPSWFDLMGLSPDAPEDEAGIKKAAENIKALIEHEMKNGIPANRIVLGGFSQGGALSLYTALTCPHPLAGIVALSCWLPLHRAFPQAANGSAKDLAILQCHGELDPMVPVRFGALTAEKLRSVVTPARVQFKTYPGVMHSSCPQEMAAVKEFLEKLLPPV
LYPLA1 counter = blocks human lysophospholipase 1, a PME1 counter-screen. hit rate 0.16% among 320,000. inhibition, % at 5.9 µM. recombinant LYPLA1, FP-Rh probe fluorescence polarization. AID 2174. O75608;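 active = inhibition above the mean of all tested compounds plus 3 SD, set per campaign, cut at about 14% in these data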;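 note: inhibitors block serine hydrolase probe labeling of LYPLA1 so polarization falls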
PAD4 FP inh = PAD4 (human) enzyme inhibition; recombinant PAD4, RCA probe fluorescence polarization; inhibition, % at 6.36 µM; hit rate 0.41% among 330,000;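 active = percent inhibition above a cutoff equal to the mean of all tested compounds plus 3 SD, cut at about 15% in these data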
PME-1 primary = PME-1 (human) inhibition; recombinant PME-1, FP-Rh probe fluorescence polarization; inhibition, % at 5.9 µM; hit rate 0.53% among 320,000;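 active = inhibition above the campaign mean of all compounds plus 3 SD, cut at about 26% in these data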;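 note: competitive labeling of PME-1 active site by serine hydrolase directed probe; inhibitors block probe labeling so polarization falls and inhibition rises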
Target sequence (Q9Y570 whole entry, looked up): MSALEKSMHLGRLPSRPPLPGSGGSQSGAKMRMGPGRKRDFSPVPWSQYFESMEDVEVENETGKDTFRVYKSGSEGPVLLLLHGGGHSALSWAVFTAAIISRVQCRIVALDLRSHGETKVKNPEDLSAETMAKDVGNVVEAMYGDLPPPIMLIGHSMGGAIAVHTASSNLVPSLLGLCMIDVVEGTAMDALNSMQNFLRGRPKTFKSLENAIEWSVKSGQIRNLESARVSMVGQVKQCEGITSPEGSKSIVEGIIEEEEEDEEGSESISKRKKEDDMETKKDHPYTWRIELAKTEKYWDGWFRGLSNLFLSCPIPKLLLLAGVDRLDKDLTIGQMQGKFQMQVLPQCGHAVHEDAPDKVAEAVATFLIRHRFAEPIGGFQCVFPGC
RBBP9 inh = inhibitors of human serine hydrolase RBBP9. recombinant RBBP9, FP-Rh probe fluorescence polarization. O75884. inhibition, % at 7.94 µM. AID 1515. hit rate 0.2% among 220,000;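 active = inhibition above the campaign mean of all tested compounds plus 3 SD, cut at about 14% in these data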
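Controls: DMSO-treated enzyme wells and wells lacking RBBP9 | Material: RBBP9 protein | Technique: Fluorescence polarization | Replication: Single well per compound, no replicates | Buffer or medium: Tris-NaCl-Pluronic buffer, pH 8.0 | Timing: 30 min compound preincubation, 45 min probe labeling, 25 °C | Read-out basis: Percent inhibition from mP, scaled between DMSO and no-protein wells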
PAD4 FP conf = PAD4 (human) inhibition, confirmed; recombinant PAD4, RCA probe fluorescence polarization; hit rate 28% among 1,200; inhibition, % at 6.36 µM; shares compounds with PAD4 FP inh; AID 488796;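 active = mean inhibition across replicates above the hit cutoff set by the earlier primary screen, cut at about 15% in these data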;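 note: inhibitors block active-site labeling by the probe so polarization falls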
Each line names hits and unclear results; the compound was inactive in the other large screens (follow-up assays come after a bar, where shown). Only some compounds are listed: those with a hit (about 1.3% of all), similar ones and a draw of the others.

Cc1cccc(C)c1NC(=O)CSc1nc2ccccc2c(=O)[nH]1	none
Clc1cccc(-c2ccc(C=Nc3ccc(N4CCOCC4)cc3)o2)c1	PAD4 FP inh 19 | PAD4 FP conf inactive
NC(=O)c1cc([N+](=O)[O-])ccc1NCc1ccc(O)cc1	none (no result: RBBP9 inh)
O=C(CCNC(=O)c1ccccc1Cl)NCC(c1ccc(F)cc1)N1CCOCC1 (configuration not stated)	none (no result: RBBP9 inh)
CC(C)CN(c1ccccc1)S(=O)(=O)c1nnc(NC(=O)C(C)C)s1	none (no result: RBBP9 inh)
Cc1[nH][nH]c(=O)c1C(c1c(C)[nH][nH]c1=O)c1cn(Cc2cccc3ccccc23)c2ccccc12	PAD4 FP inh 31 | PAD4 FP conf 25
CCSc1c([N+](=O)[O-])c(=O)n(-c2ccccc2)c2ccccc12	PAD4 FP inh 23 (no result: RBBP9 inh) | PAD4 FP conf 21
CCOC(=O)c1ccc(NC(=O)CSC2=NC(=O)C(CC)C(=O)N2)cc1 (configuration not stated)	PAD4 FP inh 21 | PAD4 FP conf 20
CC(=O)Nc1cc(NC(C)=O)c(N=Nc2ccccc2)cc1C	none
Cc1no[n+]([O-])c1COc1cccc(/C=N/Nc2nncn2N)c1	PAD4 FP inh 32 | PAD4 FP conf inactive
CC(=O)C[C@H](O)CC(=O)[C@H]1OC(=O)CC/C=C\Cc2ccccc21	PAD4 FP inh 22 (no result: Fam108B counter, RBBP9 inh) | PAD4 FP conf inactive
N#CCCN(C(=O)Cn1nc(C(=O)O)c2ccccc2c1=O)c1ccccc1	PAD4 FP inh 103 (no result: RBBP9 inh) | PAD4 FP conf inactive
Cc1nc(SCC(=O)NCc2ccccc2)c2oc3ccccc3c2n1	PAD4 FP inh 21 | PAD4 FP conf inactive
COc1ccc(-n2c(SCC(=O)NCc3cccs3)nc3[nH]ncc3c2=O)cc1	none
C/C(=N\Nc1cccc(Cl)c1)c1ccc(-n2ccnc2)cc1	none
CCOc1ccc2c(c1)-c1c(ssc1=S)C(C)(C)N2C(=O)c1ccco1	PAD4 FP inh 17 | PAD4 FP conf 16
COc1ccc(-c2csc3nc(C(C)(C)C)oc(=O)c23)cc1OC	none
COc1ccc(CN(C(=O)c2ccco2)c2ccc(C)c(C)c2)cc1	none
COc1cc(NC2c3ccccc3C(=O)N2Cc2ccccc2Cl)cc(OC)c1 (configuration not stated)	PAD4 FP inh 58 | PAD4 FP conf 16
CCC(=O)N(Cc1cc(=O)[nH]c2ccccc12)c1ccc(C)cc1	PAD4 FP inh 15 | PAD4 FP conf inactive
COc1ccc2ccc3c(c2c1)N=C[C@]1(O3)N(C)c2ccccc2C1(C)C	PAD4 FP inh 53, PME-1 primary 45 | PAD4 FP conf inactive
Cc1ccc(OC(C)C(=O)N2CC(=O)Nc3ccccc32)cc1 (configuration not stated)	none (no result: RBBP9 inh)
CCc1ccc(CNc2ccc(N3CCN(C(C)=O)CC3)cc2)cc1	PAD4 FP inh 29 | PAD4 FP conf inactive
CN(C)CCN(Cc1ccccc1)c1ccccn1	PAD4 FP inh 73 | PAD4 FP conf inactive
CN(C)S(=O)(=O)c1ccc(NC(=O)CSc2ncnc3ccccc23)cc1	none
Oc1ccc2n[nH]nc2c1	none
CCOC(=O)c1cc(S(=O)(=O)Nc2ccc(OC)cc2OC)cn1C	PAD4 FP inh 31 (no result: RBBP9 inh) | PAD4 FP conf inactive
CCn1c2ccccc2c2cc(/C(C)=N/O)ccc21	PAD4 FP inh 16 | PAD4 FP conf inactive
CCOC(=O)C1CCN(C(=O)c2cc3c(=O)n4ccccc4nc3n2C)CC1	none
O=c1cc(-c2ccc(Cl)cc2)[nH][nH]1	PAD4 FP inh 60 | PAD4 FP conf inactive
O=C(N1CCc2[nH]c3ccccc3c2C1)C(F)(F)F	PAD4 FP inh 58 (no result: RBBP9 inh) | PAD4 FP conf inactive
COc1cccc(-c2nc3ccc(C(=O)N4CCCC(O)C4)cc3o2)c1 (configuration not stated)	none (no result: RBBP9 inh)
CCN(CC)c1ccc(N=Cc2c(C)[nH]c3ccccc23)cc1	PAD4 FP inh 25 | PAD4 FP conf inactive
CCSc1ccc(-c2nn(-c3ccccc3)cc2/C=C(/C#N)C(=O)NCCCOC)cc1	PAD4 FP inh 18 | PAD4 FP conf 32
Cc1nn(-c2ccccc2)c2sc(C(=O)O)cc12	none
CCOc1ccc(C(=O)NCCC2=CCCCC2)cc1OCC	none
NNC(=S)Nc1cccc(-c2n[nH]c(=S)o2)c1	none
O=C(COc1cccc2cccnc12)N1CCc2ccccc21	none
CC(=O)C[C@H](O)CC(=O)[C@H]1OC(=O)CCCCCc2ccccc21	none (no result: Fam108B counter, LYPLA2 inh, LYPLA1 counter, PME-1 primary, RBBP9 inh)
COc1cc(SC#N)ccc1N=Cc1c(C)[nH]n(-c2ccc(C)c(C)c2)c1=O	none
Cc1cccc2c(CC(=O)Nc3ccccc3)noc12	none
Cc1ccccc1C(=O)NNC(=O)CSc1nc2ccccc2c(=O)[nH]1	PAD4 FP inh 23 | PAD4 FP conf inactive
O=c1cc(-c2ccc(Cl)c(Cl)c2)[nH][nH]1	PAD4 FP inh 51 | PAD4 FP conf inactive
COc1cc(SC#N)ccc1N=Cc1c(C)[nH]n(-c2ccc(Cl)cc2)c1=O	PAD4 FP inh 30 | PAD4 FP conf 37
Cc1ccc(CS(=O)(=O)c2ncc(Cl)c(C(=O)Nc3nnc(C(C)C)s3)n2)cc1	PAD4 FP inh 95 (no result: RBBP9 inh) | PAD4 FP conf inactive
CNC(=O)c1c(C)[nH]c(=S)c(C#N)c1-c1ccco1	PAD4 FP inh 26 | PAD4 FP conf inactive
COC(=O)C1C(=O)OC(C)(C)C1C(C)C(=O)c1ccc(C)cc1C (configuration not stated)	none
O=C1C=C(c2ccc3c(c2)oc2ccccc23)C[C@@H](c2ccc3c(c2)OCO3)C1	none (no result: Fam108B counter, RBBP9 inh)
COc1ccc(-c2cc(=O)[nH][nH]2)cc1	PAD4 FP inh 56 | PAD4 FP conf inactive
CCCC(=O)N(Cc1cc(=O)[nH]c2ccccc12)c1cccc(C)c1	PAD4 FP inh 22 (no result: RBBP9 inh) | PAD4 FP conf 49
CC1(C)CC(c2nc(-c3ccc([N+](=O)[O-])cc3)cs2)CCO1 (configuration not stated)	none
CC(OC(=O)CCCN=C1NS(=O)(=O)c2ccccc21)C(=O)Nc1ccc(F)cc1Cl (configuration not stated)	none (no result: RBBP9 inh)
CC(=O)Nc1cc(Br)ccc1O	none
CC(=O)Nc1ccccc1-c1ccc(C)o1	none
CCCC(=O)N(Cc1cc(=O)[nH]c2ccccc12)c1ccccc1C	PAD4 FP inh 15 (no result: RBBP9 inh) | PAD4 FP conf 17
CC(C#N)(NC(=O)CN1CCN(S(=O)(=O)c2ccc(Br)cc2Cl)CC1)C1CC1 (configuration not stated)	none (no result: Fam108B counter, RBBP9 inh)
COc1cccc(NC(=O)CCC2CCN(C(=O)c3sccc3C)CC2)c1	none (no result: RBBP9 inh)

Source: PubChem (The Scripps Research Institute Molecular Screening Center)
